The values below come from publication PMC7684530 (European Journal of Medicinal Chemistry, 2020).

Entries after “also recorded” stand apart in the source; their conditions may differ. Where only a bound is given, the exact number is not on record here.

The target in data set [1] is T1, PqsR (Pseudomonas aeruginosa, UniProt Q9I4X0).
T1 sequence (Q9I4X0 1-332): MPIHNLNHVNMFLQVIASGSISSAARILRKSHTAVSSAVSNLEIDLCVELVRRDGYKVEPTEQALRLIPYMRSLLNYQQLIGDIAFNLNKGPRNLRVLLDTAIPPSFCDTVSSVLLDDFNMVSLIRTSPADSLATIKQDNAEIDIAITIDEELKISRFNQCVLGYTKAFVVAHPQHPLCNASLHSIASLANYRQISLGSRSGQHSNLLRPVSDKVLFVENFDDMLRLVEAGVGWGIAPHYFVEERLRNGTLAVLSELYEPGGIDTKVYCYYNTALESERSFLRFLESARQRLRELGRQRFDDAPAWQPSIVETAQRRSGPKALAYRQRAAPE
Description: 10 μM spot test in the PAO1-L mCTX:PpqsA-lux bioreporter. The class given is cell-based, Pseudomonas aeruginosa PAO1-L. The following applies: 10 μM ligand concentration. A digest of the protocol: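 Single-concentration screen of the PAO1-L mCTX:PpqsA-lux strain in LB. The reporter was grown overnight at 37 °C to OD600 2.0–3.0 and diluted to OD600 0.02. A 20 μM compound solution in LB was mixed 1:1 with the cells (final 10 μM) in at least three wells. OD600 and luminescence were read every 30 min at 37 °C over 24 h. Activity (luminescence/OD600) was taken at the luminescence peak and compared with the DMSO control.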

Data set [2] addresses T1, PqsR. Kind of data set: PqsR bioreporter assay. It is filed as cell-based, Pseudomonas aeruginosa PAO1-L. The following applies: for activity: read-out: IC50 value in PAO1-L. A digest of the protocol:
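Dose-response of the PAO1-L mCTX:PpqsA-lux reporter. Ten compound concentrations in LB came from two tenfold dilution series and were mixed 1:1 with PAO1-L diluted to OD600 0.02, giving final 31.6 μM to 1 nM, in triplicate. The plate was kinetically read at 37 °C over 24 h for OD600 and luminescence every 30 min. Values were taken at the luminescence peak (8–9 h), and log concentration was plotted against RLU/OD600.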
A general note: Reporter assays use an easily measured gene product as a stand-in for the process of interest.

A short description of data set [3]: Solubility in the cytotoxicity test buffer. As to conditions: this concentration = 100 μM. The class given is physicochemical.
The test system of data set [4] is A549 lung epithelial cells. Kind of data set: Cytotoxicity. As to conditions: 0.1 to 100 μM, 16 h. The class given is cell-based, human.

Consider `CC(C)c1noc(Cn2cnc3ccc(Cl)cc3c2=O)n1` [Compound 7], for which the “activity when screened at 10 μM (in words)” value (shortened to “activity when screened”) in data set [1] is “inactive; also recorded: inactivity”.
Turning to `Cc1nc(Cn2cnc3ccc(Cl)cc3c2=O)cs1` [Compound 8, 6-Chloro-3-((2-methylthiazol-4-yl)methyl)quinazolin-4(3H)-one], the activity in data set [2] was over 50%.
Consider `O=c1c2cc(Cl)ccc2ncn1Cc1csc(C(F)(F)F)n1` [Compound 9, 6-Chloro-3-((2-(trifluoromethyl)thiazol-4-yl)methyl)quinazolin-4(3H)-one], for which the activity in data set [2] is over 50%.
For `CCc1nc(Cn2cnc3ccc(Cl)cc3c2=O)cs1` [Compound 10, 6-Chloro-3-((2-ethylthiazol-4-yl)methyl)quinazolin-4(3H)-one], the activity in data set [2] is over 50%.
As for `N#CCc1nc(Cn2cnc3ccc(Cl)cc3c2=O)cs1` [Compound 11, 2-(4-((6-Chloro-4-oxoquinazolin-3(4H)-yl)methyl)thiazol-2-yl)acetonitrile], the activity in data set [2] was over 50%.
Take `CC(C)(C)c1nc(Cn2cnc3ccc(Cl)cc3c2=O)cs1` [Compound 12, 3-((2-(Tert-butyl)thiazol-4-yl)methyl)-6-chloroquinazolin-4(3H)-one]: the “activity in PAO1-L compared with 32” value in data set [2] (ratio of IC50 values, strain PAO1-L) was “seven-fold stronger activity”.
For the molecule `CCCCCc1nc(Cn2cnc3ccc(Cl)cc3c2=O)cs1` [Compound 18, 6-Chloro-3-((2-pentylthiazol-4-yl)methyl)quinazolin-4(3H)-one], the “solubility in the test buffer” value in data set [3] is listed as “neither compound was fully soluble above this concentration”. Moreover, in data set [4], the “cytotoxic concentration (no significant toxicity up to; LD50 not reached)” value is over 100 µM.
For `CCCCCCc1nc(Cn2cnc3ccc(Cl)cc3c2=O)cs1` [Compound 19, 6-Chloro-3-((2-hexylthiazol-4-yl)methyl)quinazolin-4(3H)-one] the same measures were “neither compound was fully soluble above this concentration” and over 100 µM.
As to `O=c1c2cc(Cl)ccc2ncn1Cc1csc(-c2ccc([N+](=O)[O-])cc2)n1` [Compound 23, 6-Chloro-3-((2-(4-nitrophenyl)thiazol-4-yl)methyl)quinazolin-4(3H)-one], the activity in data set [2] is over 50%. Further, in data set [1], the “activity when screened” value was “inactive”.
Consider `COCCNc1nc(Cn2cnc3ccc(Cl)cc3c2=O)cs1` [Compound 24, 6-Chloro-3-((2-((2-methoxyethyl)amino)thiazol-4-yl)methyl)quinazolin-4(3H)-one], for which the activity in data set [2] was over 50%. Further, the “activity when screened” value in data set [1] is on record as “no inhibition”.
In the same order, the values of `NC(N)=Nc1nc(Cn2cnc3ccc(Cl)cc3c2=O)cs1` [Compound 26, 2-(4-((6-Chloro-4-oxoquinazolin-3(4H)-yl)methyl)thiazol-2-yl)guanidine] are over 50% and “inactive”.
Regarding `CC1CCN(c2ncc(Cn3cnc4ccc(Cl)cc4c3=O)s2)CC1` [Compound 27, 6-Chloro-3-((2-(4-methylpiperidin-1-yl)thiazol-5-yl)methyl)quinazolin-4-(3H)-one], in data set [2], the activity was over 50%.
As for `O=c1c2cc(Cl)ccc2ncn1Cc1cnc(NC2CCCCC2)s1` [Compound 28, 6-Chloro-3-((2-(cyclohexylamino)thiazol-5-yl)methyl)quinazolin-4-(3H)-one], the activity in data set [2] was over 50%.
Take `CN(CCO)c1ncc(Cn2cnc3ccc(Cl)cc3c2=O)s1` [Compound 29, 6-Chloro-3-((2-(2-hydroxyethyl(methyl)amino)thiazol-5-yl)methyl)quinazolin-4-(3H)-one]: the activity in data set [2] was over 50%.
As to `CCCCNc1ncc(Cn2cnc3ccc(Cl)cc3c2=O)s1` [Compound 30, 3-((2-(Butylamino)thiazol-5-yl)methyl)-6-chloroquinazolin-4(3H)-one], the activity in data set [2] is over 50%.
For `COCCNc1ncc(Cn2cnc3ccc(Cl)cc3c2=O)s1` [Compound 31, 6-Chloro-3-((2-((2-methoxyethyl)amino)thiazol-5-yl)methyl)quinazolin-4-(3H)-one], in data set [2], the activity was over 50%.
Regarding `CCCCCc1nc(Cn2cnc3cc(Cl)ccc3c2=O)cs1` [Compound 33, 7-Chloro-3-((2-pentylthiazol-4-yl)methyl)quinazolin-4(3H)-one], the activity in data set [2] was over 50%. Further, the “activity when screened” value in data set [1] was “inactive”.
In the case of `O=c1c2cc(Cl)ccc2ncn1Cc1cnc(Cl)s1` [Compound 34, 6-Chloro-3-((2-chlorothiazol-5-yl)methyl)quinazolin-4(3H)-one], the activity in data set [2] was over 50%.
`CC(C)c1ncc(Cn2cnc3ccc(Cl)cc3c2=O)s1` [Compound 35, 6-Chloro-3-((2-isopropylthiazol-5-yl)methyl)quinazolin-4(3H)-one]: the activity in data set [2] is over 50%. Moreover, the “activity when screened” value in data set [1] was “inactive; also recorded: inactivity”.
